In ChEMBL document CHEMBL1148639, “A novel series of potent and selective PDE5 inhibitors with potential for high and dose-independent oral bioavailability” (J Med Chem, 2006):
pIC50: −log10 of the molar value. In brackets after ≈: the same amount, converted by molar mass.

Assays:
[1] = Selectivity for human PDE5 over canine retinal PDE6
Outline: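 Ratio of IC50s for PDE5 from human corpus cavernosum and cone PDE6 from canine retina. PDE6 came from the 100 000g supernatant of retina homogenate, purified by anion exchange with a NaCl gradient. Activity was read by scintillation proximity assay with cGMP (3:1 unlabeled:3H) at about 1/3 Km, so IC50 = Ki. Buffer was 20 mM Tris-HCl pH 7.4, 5 mM MgCl2 and 1 mg/mL BSA. Incubation ran 30-60 min at 30 °C, keeping turnover below 30%. PDE5 curves spanned 1 nM-10 µM.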

[2] = target: T1, cGMP-specific 3',5'-cyclic phosphodiesterase (Homo sapiens, UniProt O76074)
[3] = Distribution coefficient, logD of the compound; type: physicochemical; settings: octanol/water
[4] = Ratio of secretory flux to absorptive flux in human Caco-2 cell; type: ADME, cell-based
Outline: (§1)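 Human Caco-2 monolayers were used. Papp = amount transported/(time × surface area × initial concentration). Compounds were tested at 25 µM unless stated otherwise. Efflux ratio = secretory flux ÷ absorptive flux.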

[5] = Solubility at pH 6.95; type: physicochemical; settings: buffer
Outline: (§2)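 Solid was removed by filtration (with filter-binding check) or double centrifugation. The pH of the soluble fraction was measured, and the solution was diluted in mobile phase and quantified by HPLC or MS. Bulk form was checked by microscopy.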

[6] = Apparent permeability in human Caco-2 cell at 25 uM; type: ADME, cell-based; outline: as §1
[7] = Stability in dog liver microsome; type: ADME, Canis lupus familiaris; settings: liver microsomes, read-out: Stability
physchem = settings: octanol/water, pH 7.4
[8] = Plasma protein binding in dog at 0.5 mg/kg; type: ADME, organism-based, Canis lupus familiaris; design: dose 0.5 mg/kg; settings: read-out: PPB (converted)
Outline: (§3)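 Compound was given intravenously to dogs. Pharmacokinetic parameters, including plasma protein binding, are means of n = 2 animals.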

[9] = Half life in dog at 0.5 mg/kg; type: ADME, organism-based, Canis lupus familiaris; design: dose 0.5 mg/kg; settings: in vivo; outline: as §3
[10] = Solubility at pH 7.6; type: physicochemical; settings: buffer; outline: as §2
[11] = Clearance in dog at 0.5 mg/kg; type: ADME, organism-based, Canis lupus familiaris; design: dose 0.5 mg/kg; settings: in vivo; outline: as §3
[12] = Volume of distribution in dog at 0.5 mg/kg; type: ADME, organism-based, Canis lupus familiaris; design: dose 0.5 mg/kg; settings: in vivo, read-out: Vdss; outline: as §3
[13] = Solubility at pH 7.4; type: physicochemical; settings: buffer; outline: as §2
[14] = Tmax in dog at 0.5 mg/kg; type: ADME, organism-based, Canis lupus familiaris; design: dose 0.5 mg/kg; settings: in vivo
[15] = Oral bioavailability in dog at 0.5 mg/kg; type: ADME, organism-based, Canis lupus familiaris; settings: in vivo
[16] = target: T1, cGMP-specific 3',5'-cyclic phosphodiesterase; remark: listed apart in the source
[17] = Solubility at pH 7.3; type: physicochemical; settings: buffer; outline: as §2
[18] = Oral bioavailability in human; type: ADME, organism-based; settings: in vivo

Structure (SMILES): CCc1c2nc(-c3cc(C(C)=O)cnc3OCC(C)C)nc(O)c2nn1C1CN(C)C1
- Selectivity ratio [1]: 84

Structure (SMILES): CCCOc1ncc(C(C)=O)cc1-c1nc(=O)c2nn(C3CNC3)c(CC)c2[nH]1
- Selectivity ratio [1]: 55

Structure (SMILES): CCCCOc1ncc(C(C)=O)cc1-c1nc(O)c2nn(C3CCNCC3)c(CC)c2n1
- Selectivity ratio [1]: 57

Structure (SMILES): CCCOc1ncc(C(C)=O)cc1-c1nc2c(CC)n(C3CN(C)C3)nc2c(=O)[nH]1
- pIC50 [2]: 8.02
- logD [3]: 1.2

Structure (SMILES): CCCCOc1ncc(C(C)=O)cc1-c1nc(O)c2nn(Cc3nccn3C)c(CC)c2n1
- Selectivity ratio [1]: 142
- efflux ratio [4]: 1.6
- solubility [5]: 6 µg/mL (≈ 13.3 µM)
- pIC50 [2]: 9.05
- Papp at 25 µM [6]: 5 ×10⁻⁶ cm/s
- half-life [7]: > 2 h
- logD (physchem): 2.6

Structure (SMILES): CCCCOc1ncc(C(C)=O)cc1-c1nc2c(CC)n(C3CNC3)nc2c(=O)[nH]1
- pIC50 [2]: 7.68

Structure (SMILES): CCCCOc1ncc(C(C)=O)cc1-c1nc(O)c2nn(C3CCN(C)CC3)c(CC)c2n1
- Selectivity ratio [1]: 77

Structure (SMILES): CCCOc1ncc(C(C)=O)cc1-c1nc2c(CC)n(C3CN(CC)C3)nc2c(=O)[nH]1
- pIC50 [2]: 8.15

Structure (SMILES): CCCOc1ncc(C(C)=O)cc1-c1nc2c(CC)n(C3CNC3)nc2c(=O)[nH]1
- pIC50 [2]: 7.47
- logD [3]: 0.3

Structure (SMILES): CCCOc1ncc(C(C)=O)cc1-c1nc(O)c2nn(Cc3nccn3C)c(CC)c2n1
- Selectivity ratio [1]: 58
- pIC50 [2]: 8.57

Structure (SMILES): CCCOc1ncc(C(C)=O)cc1-c1nc(O)c2nn(C3CN(C(C)C)C3)c(CC)c2n1
- Selectivity ratio [1]: 60

Structure (SMILES): CCCOc1ncc(C(C)=O)cc1-c1nc(O)c2nn(C3CN(C)C3)c(CC)c2n1
- Selectivity ratio [1]: 69

Structure (SMILES): CCCCOc1ncc(C(C)=O)cc1-c1nc(O)c2nn(C3CN(C)C3)c(CC)c2n1
- Selectivity ratio [1]: 43

Structure (SMILES): CCc1c2nc(-c3cc(C(C)=O)cnc3OCCOC)nc(O)c2nn1CCN1CCOCC1
- Selectivity ratio [1]: 58
- pIC50 [2]: 7.28

Structure (SMILES): CCCc1nn(C)c2c(=O)[nH]c(-c3cc(C(C)=O)ccc3OCC)nc12
- efflux ratio [4]: 0.7
- pIC50 [2]: 7.77
- Papp at 25 µM [6]: 43 ×10⁻⁶ cm/s

Structure (SMILES): CCCOc1ncc(C(C)=O)cc1-c1nc2c(CC)n(C3CCN(C)CC3)nc2c(=O)[nH]1
- pIC50 [2]: 7.92

Structure (SMILES): CCCOc1ncc(C(C)=O)cc1-c1nc(O)c2nn(C3CCN(CC)CC3)c(CC)c2n1
- Selectivity ratio [1]: 18

Structure (SMILES): CCCCOc1ncc(C(C)=O)cc1-c1nc2c(CC)n(C3CN(C)C3)nc2c(=O)[nH]1
- pIC50 [2]: 8.19

Structure (SMILES): CCCCOc1ncc(C(C)=O)cc1-c1nc(O)c2nn(C3CNC3)c(CC)c2n1
- Selectivity ratio [1]: 29

Structure (SMILES): CCCOc1ncc(C(C)=O)cc1-c1nc2c(CC)n(C3CCNCC3)nc2c(=O)[nH]1
- pIC50 [2]: 8.15

Structure (SMILES): CCCOc1ncc(C(C)=O)cc1-c1nc(O)c2nn(C3CN(CC)C3)c(CC)c2n1
- Selectivity ratio [1]: 61

Structure (SMILES): CCCOc1ncc(C(C)=O)cc1-c1nc2c(CC)n(C3CCN(CC)CC3)nc2c(=O)[nH]1
- pIC50 [2]: 7.89

Structure (SMILES): CCCCOc1ncc(C(C)=O)cc1-c1nc2c(CC)n(C3CCN(C)CC3)nc2c(=O)[nH]1
- pIC50 [2]: 8.04

Structure (SMILES): CCCCOc1ncc(C(C)=O)cc1-c1nc2c(CC)n(C3CCN(CC)CC3)nc2c(=O)[nH]1
- fraction unbound [8]: 0.4
- half-life [9]: 6.7 h
- efflux ratio [4]: 1
- pIC50 [2]: 8.44
- Papp at 25 µM [6]: 53 ×10⁻⁶ cm/s
- half-life [7]: > 2 h
- solubility [10]: 1100 µg/mL (≈ 2360 µM)
- clearance [11]: 38 mL/min/kg
- Vd [12]: 22 L/kg
- logD (physchem): 1.8

Structure (SMILES): CCCOc1ncc(C(C)=O)cc1-c1nc(=O)c2nn(C3CNC3)c(CCC)c2[nH]1
- Selectivity ratio [1]: 26
- pIC50 [2]: 7.74
- logD [3]: 0.6

Structure (SMILES): CCCCOc1ncc(C(C)=O)cc1-c1nc2c(CC)n(C3CN(CC)C3)nc2c(=O)[nH]1
- fraction unbound [8]: 0.38
- half-life [9]: 9 h
- efflux ratio [4]: 0.9
- solubility [13]: 390 µg/mL (≈ 889 µM)
- pIC50 [2]: 8.26
- Tmax [14]: 1.4 h
- bioavailability [15]: 76%
- Papp at 25 µM [6]: 30 ×10⁻⁶ cm/s
- half-life [7]: 1.58 h
- clearance [11]: 17.5 mL/min/kg
- pIC50 [16]: 8.26
- Vd [12]: 13.4 L/kg
- logD (physchem): 2.8

Structure (SMILES): CCCOc1ncc(C(C)=O)cc1-c1nc(O)c2nn(C3CCN(C)CC3)c(CC)c2n1
- Selectivity ratio [1]: 37

Structure (SMILES): CCCOc1ncc(C(C)=O)cc1-c1nc2c(CC)n(C3CN(C(C)C)C3)nc2c(=O)[nH]1
- fraction unbound [8]: 0.34
- half-life [9]: 7.2 h
- efflux ratio [4]: 0.5
- pIC50 [2]: 8.28
- Tmax [14]: 1.9 h
- solubility [17]: 170 µg/mL (≈ 388 µM)
- bioavailability [15]: 91%
- Papp at 25 µM [6]: 28 ×10⁻⁶ cm/s
- half-life [7]: > 2 h
- clearance [11]: 13 mL/min/kg
- Vd [12]: 7.8 L/kg
- logD (physchem): 2.5

Structure (SMILES): CCc1c2nc(-c3cc(S(=O)(=O)N4CCN(CC)CC4)cnc3OCCOC)[nH]c(=O)c2nn1Cc1ccccn1
- pIC50 [2]: 8.89
- bioavailability [18]: 45%

Structure (SMILES): CCCOc1ncc(C(C)=O)cc1-c1nc(O)c2nn(C3CN(C)C3)c(CCC)c2n1
- Selectivity ratio [1]: 30
- pIC50 [2]: 7.83
- logD [3]: 1.5

Structure (SMILES): CCCCOc1ncc(C(C)=O)cc1-c1nc2c(CC)n(CCN3CCOCC3)nc2c(=O)[nH]1
- pIC50 [2]: 8.59
- solubility [17]: < 10 µg/mL
- Papp at 25 µM [6]: 37 ×10⁻⁶ cm/s
- half-life [7]: > 2 h

Structure (SMILES): CCCc1nn(C)c2c(=O)[nH]c(-c3cc(C(=O)CN4CCOCC4)ccc3OCC)nc12
- efflux ratio [4]: 0.8
- pIC50 [2]: 8.77
- Papp at 25 µM [6]: 33 ×10⁻⁶ cm/s

Structure (SMILES): CCCCOc1ncc(C(C)=O)cc1-c1nc2c(CC)n(C3CCNCC3)nc2c(=O)[nH]1
- pIC50 [2]: 7.74

Structure (SMILES): CCCOc1ncc(C(C)=O)cc1-c1nc(O)c2nn(C3CCNCC3)c(CC)c2n1
- Selectivity ratio [1]: 53

Structure (SMILES): CCCCOc1ncc(C(C)=O)cc1-c1nc(O)c2nn(C3CN(CC)C3)c(CC)c2n1
- Selectivity ratio [1]: 153

Structure (SMILES): CCCCOc1ncc(C(C)=O)cc1-c1nc(O)c2nn(C3CCN(CC)CC3)c(CC)c2n1
- Selectivity ratio [1]: 350

Structure (SMILES): CCc1c2nc(-c3cc(C(C)=O)cnc3OCC(C)C)[nH]c(=O)c2nn1C1CN(C)C1
- pIC50 [2]: 8.09
